Shown are actives, neighbours in structure and some others; about 1.5% of the full set was active somewhere.
Hck Nef HTS: inhibitors of human Hck kinase activated by Nef; AID 463187; Recombinant Hck-YEEI plus Nef, Z-Lyte FRET kinase assay; P08631; inhibition, % at 20 µM; 0.68% of 220,000 active;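 active = Hck-Nef kinase inhibition above about 50%, limit read from the data; inactive = inhibition below that limit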
Runt-CBFb FRET: Runt domain-CBFb interaction inhibition | Q01196+Q13951 | Cerulean-Runt/Venus-CBFb FRET ratio 530/480, 1 h | inhibition, % at 20 µM | 0.46% of 220,000 active | AID 1496;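 active = inhibition over about 50% at 20 µM in the single-dose screen, limit read from the data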
Target sequence (Q01196 whole entry, looked up, the tested form may be a part): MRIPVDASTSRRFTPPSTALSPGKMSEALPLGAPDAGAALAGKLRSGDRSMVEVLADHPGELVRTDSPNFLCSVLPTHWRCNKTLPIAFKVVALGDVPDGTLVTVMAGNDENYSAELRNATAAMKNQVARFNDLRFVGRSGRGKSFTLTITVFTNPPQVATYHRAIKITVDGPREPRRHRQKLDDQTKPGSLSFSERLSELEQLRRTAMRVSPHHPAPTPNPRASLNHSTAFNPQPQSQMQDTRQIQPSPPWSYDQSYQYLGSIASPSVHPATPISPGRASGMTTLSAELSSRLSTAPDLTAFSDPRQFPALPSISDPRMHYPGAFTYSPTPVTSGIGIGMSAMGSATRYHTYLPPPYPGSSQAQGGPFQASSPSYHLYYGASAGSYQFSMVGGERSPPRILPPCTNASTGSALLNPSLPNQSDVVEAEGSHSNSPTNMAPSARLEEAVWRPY
Target sequence (Q13951 whole entry, looked up, the tested form may be a part): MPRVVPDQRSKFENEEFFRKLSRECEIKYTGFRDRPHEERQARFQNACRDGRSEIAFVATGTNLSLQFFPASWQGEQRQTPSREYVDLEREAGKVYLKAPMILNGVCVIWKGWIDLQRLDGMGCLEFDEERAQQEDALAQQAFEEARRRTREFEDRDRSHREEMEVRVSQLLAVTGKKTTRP
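Assay system: Cerulean-Runt domain fusion protein, energy donor; Signal: fluorescence energy transfer, 422 nm excitation, 530/480 nm emission; Timing: 1 h compound exposure, room temperature; Control set: unlabeled CBFb; Medium: Tris buffer pH 7.5 with salts and BSA; Compound: single test concentration of 20 µM, 1% DMSO final; Probe or stimulus: Venus-CBFb 100 nM.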
RanGTP-Impb inh: disruptors of Ran-importin-beta complex formation – biochemical, FRET, CFP-Ran, YFP-importin-beta, homogeneous, primary screen; cell-free CFP-Ran/YFP-importin-beta FRET ratio; inhibition, % (test concentration not listed); 1.1% of 300,000 active; AID 2216;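 active = more than half of the replicate wells show a fall in the fluorescence ratio signal beyond about 16%, limit read from the data, passing the limit was not always enough; inconclusive = exactly half of the replicate wells pass the set limit; inactive = fewer than half of replicates pass the limit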
CaV13 FRET inh: Primary screen for inhibitors of IQ motif and Ca2+-dependent inactivation inhibitor domain binding in CACNA1D, Förster resonance energy transfer in living cells, … | 0.098% of 340,000 active | HEK cells, CFP/YFP FRET ICDI-IQ, plate reader, 10 min; percent FRET-ratio fall versus neutral wells | AID 743397 | inhibition, % at 12.3 µM;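 active = mean replicate inhibition of at least 30% and at least 1% of replicates passing that level; inconclusive = only one of the two criteria is met; inactive = neither criterion is met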
Runt-SMMHC FRET: Runt domain-CBFb-SMMHC interaction inhibition. inhibition, % at 20 µM. Cerulean-Runt/Venus-CBFb-SMMHC FRET ratio 530/480, 1 h. 0.74% of 220,000 active;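 active = mean inhibition across duplicate retests at 20 µM reaching about 50%, limit read from the data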;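 also: inhibitors lower the FRET ratio by blocking Runt binding to CBFb-SMMHC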
Large screens that a line does not name were inactive; ! = a repeat was not active.

CCCCN(CC)C(=O)c1cc2cc3ccc(OC)cc3nc2o1	RanGTP-Impb inh 59
O=C(NCCCNC(=O)C(F)(F)C(F)F)C(F)(F)C(F)F	RanGTP-Impb inh 29
O=C(O)CN1C(=O)C2C3CC(C2C1=O)C1C(c2ccccc2)c2sc(=O)[nH]c2SC31 (stereo unspecified)	RanGTP-Impb inh 65
Cn1c(C(=O)NCC2CCCO2)cc2c(=O)n3ccccc3nc21 (stereo unspecified)	Runt-SMMHC FRET 60.8 (no result: CaV13 FRET inh)
Cc1cccc(C(=O)O/N=C(\N)Cc2ccc([N+](=O)[O-])cc2)c1	none
CCCOc1ccc(/C=C2\SC(N)=NC2=O)cc1OC	none (no result: Hck Nef HTS, Runt-CBFb FRET, Runt-SMMHC FRET)
CSc1nc(-c2ccccc2)nc(N2CCN(C)CC2)c1C(C)=O	RanGTP-Impb inh 70.4
NC(=O)c1cc2ccc(O)cc2oc1=Nc1ccccc1	RanGTP-Impb inh 175.6, Runt-SMMHC FRET 65.3
C[C@H](N)C(=O)OCc1ccc([N+](=O)[O-])cc1	none
COc1ccccc1CCNC(=O)C(=O)NCCC1CCCCN1S(=O)(=O)c1ccccc1 (stereo unspecified)	RanGTP-Impb inh 37 (no result: Hck Nef HTS, Runt-CBFb FRET, Runt-SMMHC FRET)
Cc1ccc(C)c(NC(=S)N2C3CCCC2CC(NC(=O)C2CC2)C3)c1 (stereo unspecified)	none (no result: Hck Nef HTS, Runt-CBFb FRET, Runt-SMMHC FRET)
N#Cc1c(=O)c2nc(NCc3ccccc3)ncc2n2ccccc12	RanGTP-Impb inh 38
CCOC(=O)c1c(/N=C/c2ccccc2O)sc2c1CCC2	none
COc1cc(C2C(C#N)=C(N)Oc3cc(C)n(CCc4ccccc4)c(=O)c32)cc2c1OCO2 (stereo unspecified)	none
O=c1cc(CSc2n[nH]c(=O)n2C2CC2)c2ccc(O)cc2o1	none
CC(C)C[C@H]1CN=C(Nc2ccccc2)N1CCCC1CCCC1	none (no result: Hck Nef HTS, Runt-CBFb FRET, Runt-SMMHC FRET)
CN(C)/C=C1\NC(=S)N(c2ccc(Cl)cc2)C1=O	none
COc1ccc(OC)c(CN2CCN(Cc3cc(=O)oc4cc(O)ccc34)CC2)c1	RanGTP-Impb inh 61 (no result: Hck Nef HTS, Runt-CBFb FRET, Runt-SMMHC FRET)
O=C(NCCN1CCOCC1)C(=O)NCC1OCCN1C(=O)c1ccc(Cl)cc1 (stereo unspecified)	none
CCCCCCc1cc2cc(C(N)=O)c(=N)oc2cc1O	Hck Nef HTS 72, RanGTP-Impb inh 168, Runt-SMMHC FRET 59 (not shown: CaV13 FRET inh)
Cc1ccc2cc(C#N)c(N3CCCN(C(=O)C4CCCO4)CC3)nc2c1C (stereo unspecified)	RanGTP-Impb inh 50, Runt-SMMHC FRET 64
CSc1nsc(N/N=C/c2ccc3c(c2)OCO3)c1C#N	RanGTP-Impb inh 20
COCCn1c(C)cc2c(c1=O)C(c1ccco1)C(C#N)=C(N)O2 (stereo unspecified)	Runt-CBFb FRET 112, Runt-SMMHC FRET 117
CCc1nc2sc3ccccc3c(=O)c2c(=O)n1Cc1ccc(OC)cc1	none
C/C(=N\NC(=O)CC#N)c1ccc(Oc2ccccc2)cc1	none
Nc1ccc(C(=O)Nc2cccc(NC(=O)c3ccc(N)cc3)c2)cc1	none (no result: Hck Nef HTS, Runt-CBFb FRET, Runt-SMMHC FRET)
CCC(CO)(CO)N(CC(=O)Nc1ccc(OC)cc1)CC(=O)Nc1ccc(OC)cc1	RanGTP-Impb inh 28 (no result: Hck Nef HTS, Runt-CBFb FRET, Runt-SMMHC FRET)
COCCCn1c(C(=O)N2CC(C)OC(C)C2)cc2c(=O)n3ccccc3nc21 (stereo unspecified)	none (no result: Hck Nef HTS, Runt-CBFb FRET, Runt-SMMHC FRET)
CCOC(=O)c1cc2c(=O)n3cc(C)ccc3nc2n(Cc2cccnc2)c1=N	none (no result: Hck Nef HTS, RanGTP-Impb inh, CaV13 FRET inh)
CC(=O)Oc1ccc(-c2cc3ccccc3oc2=O)cc1	none (no result: Hck Nef HTS, Runt-CBFb FRET, Runt-SMMHC FRET)
CCOc1cccc(C2c3c(oc4ccccc4c3=O)C(=O)N2c2ccccn2)c1 (stereo unspecified)	none
CCCCCCOC(=O)C(C#N)c1nc2ccccc2nc1N1CCN(C)CC1 (stereo unspecified)	RanGTP-Impb inh 22.6 (no result: CaV13 FRET inh)
CC(C)CC(C(=O)O)N1C(=O)C2C3CC(C2C1=O)C1C(c2ccccc2)c2sc(=O)[nH]c2SC31 (stereo unspecified)	RanGTP-Impb inh 100
Cc1c2cnn(CC(=O)Nc3c(F)c(F)cc(F)c3F)c(=O)c2c(C)n1Cc1ccccc1F	Hck Nef HTS 52
Cc1ccc(C)c(OCc2nnc(SCC(=O)NC(=O)NCc3ccco3)o2)c1	none
CCOC(=O)C1CCCN(CCCc2ccccc2)C1 (stereo unspecified)	CaV13 FRET inh 38!
COc1ccc(-c2ccc(CCC(=O)O)n2CC(C)C)cc1	Runt-SMMHC FRET 51
O=C(Nn1c(O)c(C=C2N=c3ccccc3=N2)sc1=S)c1ccc(Cl)cc1	RanGTP-Impb inh 33
COC(=O)C1=C(Nc2ccccc2NC(=O)CCCC(=O)O)CSC1	none
COc1ccc2nc3ccccc3nc2c1	RanGTP-Impb inh 38, Runt-SMMHC FRET 86 (no result: CaV13 FRET inh)
COCCn1c(-c2ccco2)nc2nc3ccccc3nc21	Hck Nef HTS 120, RanGTP-Impb inh 19, Runt-SMMHC FRET 66
Cc1ccc(-c2cc3nc(C)cc(NCc4ccco4)n3n2)cc1	RanGTP-Impb inh 37.8
O=C(CCCOc1ccc(Cl)cc1Cl)NCCCn1ccnc1	none
O=c1nc(/C=C/c2ccc(-c3ccc(F)cc3)o2)cc(C(F)(F)F)[nH]1	Runt-CBFb FRET 106, Runt-SMMHC FRET 81 (no result: CaV13 FRET inh)
C/C(=N\NC(=O)CC#N)c1cc2ccc(O)cc2oc1=O	CaV13 FRET inh active, Runt-SMMHC FRET 91.9
C=CCNC(=O)C(C#N)c1nc2ccccc2nc1N1CCCCCC1 (stereo unspecified)	RanGTP-Impb inh 73.7, Runt-SMMHC FRET 65.0 (no result: CaV13 FRET inh)
O=C(O)c1ccc(N/N=C/C2=Cc3ccccc3OC2)cc1	RanGTP-Impb inh 21
O=C1C(=O)N(CCN2CCOCC2)C(c2ccccn2)/C1=C(/O)c1ccccc1 (stereo unspecified)	RanGTP-Impb inh 24.3
Cn1c(SCc2ccccc2)nnc1-c1ccc(O)cc1	none (no result: Hck Nef HTS, Runt-CBFb FRET, Runt-SMMHC FRET)
CCOc1ccc(NC(=O)CN2C(=O)/C(=C3\SC(=S)N(C4CCS(=O)(=O)C4)C3=O)c3ccccc32)cc1 (stereo unspecified)	Hck Nef HTS 74 (no result: RanGTP-Impb inh)
O=C(O)c1cc2ccc(O)cc2oc1=O	none (no result: Hck Nef HTS, Runt-CBFb FRET, RanGTP-Impb inh, Runt-SMMHC FRET)
N#CC(=Cc1ccncc1)c1ccccc1	none (no result: Hck Nef HTS, Runt-CBFb FRET, RanGTP-Impb inh, Runt-SMMHC FRET)
N#CC1=C(N)OC2=C(C(=O)CCC2)C1c1cc2c(cc1Br)OCO2 (stereo unspecified)	CaV13 FRET inh 60 (no result: Hck Nef HTS, Runt-CBFb FRET, Runt-SMMHC FRET)
CCC(C)C(NC(N)=O)C(=O)Nc1ccc(S(=O)(=O)Nc2ccc(OC)cc2)cc1 (stereo unspecified)	none
S=C(Nc1ccc2nc(-c3ccccn3)c(-c3ccccn3)nc2c1)N1CCOCC1	none
CCc1ccc(NC(=S)/N=C(\N)Nc2nc(C)c3cc(CC)ccc3n2)cc1	RanGTP-Impb inh inconclusive
COc1ccc(CCNc2nc(-c3sc(N)nc3C)cs2)cc1OC	none
Cc1ccc(C(=O)Nc2ccc3c(c2)OCO3)cc1Cl	none (no result: Hck Nef HTS, Runt-CBFb FRET, Runt-SMMHC FRET)
COc1ccc(NC(=O)Cn2cc(C#N)c3ccccc32)cc1	none
Cn1c(=O)c(/C=C/c2ccc(F)cc2)nc2ccccc21	RanGTP-Impb inh 53

Assay outcomes from PubChem BioAssay.
